Assay outcomes: PubChem, several laboratories
PolyA inhibitor: polyadenylation inhibitors in yeast reporter cells, primary screen, luminescence, S. cerevisiae; S. cerevisiae SKY197-pL101 polyadenylation reporter, beta-gal luminescence; efflux-impaired pdr1/pdr3 knockout yeast; score 100 = 6 SD above DMSO; activity score, % at 12 µM; hit rate 0.02% among 300,000;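 active = lowest replicate activity score at least 50, where 100 means six control SD above control mean; inconclusive = lowest score under 50 but half or more replicates reach 50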;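 note: yeast exposed to compound for 9 h at 30 °C; higher score means more reporter readthrough which indicates perturbed polyadenylation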
proCasp7 act: procaspase-7 activators, primary screen, counter-screen for procaspase-3 activator project, biochemical, absorbance, HTS, human | AID 463210, 2010 | activation, % at 8.5 µM | hit rate 0.093% among 330,000 | Caspase-7 (Homo sapiens), P55210 | recombinant procaspase-7, Ac-DEVD-pNA absorbance 405 nm; D23A/D198A/D206A triple mutant, cannot self-cleave; scale: DMSO 0, 5 µM enzyme 100;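 active = percent activation above the screen-wide mean plus 3 SD, cut at about 25% in these data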
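Assay system: Uncleavable procaspase-7 mutant enzyme; Input: 2 µM procaspase-7 mutant as dispensed; Also added: DEVD-pNA substrate; Medium: Zinc-free HEPES pH 7.4 with 300 mM NaCl, 0.01% Triton X-100; Timing: 1 h compound preincubation, 2 h substrate cleavage, 25 °C; Measured by: Epi-absorbance of released pNA at 405 nm, two timepoints.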
proCasp3 act: activators of human procaspase-3 D3A mutant, primary screen, biochemical, absorbance, PC-3 D3A mutant, single concentration | Caspase-3 (Homo sapiens), P42574 | recombinant procaspase-3 D3A, Ac-DEVD-pNA absorbance 405 nm | activation, % at 8.5 µM | hit rate 0.11% among 330,000 | AID 463141, 2010;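 active = activation above the mean of all tested compounds plus 3 SD, cut at about 21% in these data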
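Assay system: Procaspase-3 D3A mutant, all three cleavage aspartates alanine. Buffer or medium: Zinc-free HEPES saline buffer with Triton X-100. Times: 1 h compound preincubation, 2 h substrate hydrolysis at 25 °C. Measured by: 405 nm absorbance of p-nitroaniline, reads at 0 and 120 min. Read-out basis: percent activation relative to control range. Replicates: singlicate.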
AHR activator: AHR activators, primary screen, cell-based, luminescence, luciferase reporter, human. Aryl hydrocarbon receptor (Homo sapiens), P35869. AHR-responsive luciferase reporter cells. activation, % at 5 µM. hit rate 2.5% among 320,000. AID 2796, 2010; in the data active = activation above about 47%
AHR act cf: AHR activators, confirmation, cell-based, luminescence, luciferase reporter, human; shares compounds with AHR activator; human cells, AHR-responsive luciferase reporter; activation, % at 9 µM; hit rate 87% among 2,300; in the data active = activation above about 49%;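 note: HepG2 hepatoma cells carrying a DRE-driven firefly luciferase reporter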
PXR act counter: human PXR activators, counter-screen for AHR activator project, cell-based, luciferase luminescence; shares compounds with AHR activator; hit rate 88% among 2,300; cell-based PXR reporter; activation, % at 11.6 µM; AID 434939, 2010; in the data active = activation above about 11%;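 note: human hepatoma DPX-2 cells expressing full-length human PXR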
Target sequence (O75469 whole entry, looked up): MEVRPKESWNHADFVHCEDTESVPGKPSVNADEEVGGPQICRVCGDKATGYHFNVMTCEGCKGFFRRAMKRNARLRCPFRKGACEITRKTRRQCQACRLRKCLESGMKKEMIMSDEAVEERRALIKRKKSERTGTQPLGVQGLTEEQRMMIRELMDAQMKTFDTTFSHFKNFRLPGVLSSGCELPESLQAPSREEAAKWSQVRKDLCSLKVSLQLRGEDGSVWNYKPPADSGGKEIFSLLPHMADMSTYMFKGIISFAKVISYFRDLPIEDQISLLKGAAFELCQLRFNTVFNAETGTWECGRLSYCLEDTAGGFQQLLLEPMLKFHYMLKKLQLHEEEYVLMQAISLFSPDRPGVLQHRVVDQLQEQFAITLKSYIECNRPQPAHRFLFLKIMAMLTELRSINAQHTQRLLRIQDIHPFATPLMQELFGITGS
Of the large screens only hits and unclear results are named; the others gave an inactive call (follow-up assays come after a bar, where shown). Sampled rows, rich in hits. Any-hit rate of the full collection: about 2.6%.

O=c1[nH]c2ccccc2nc1/C=C/c1ccc(O)cc1	none (no result: proCasp7 act, proCasp3 act, AHR activator)
Clc1ccccc1-c1nnc(-c2ccccc2Cl)o1	none
CC(C)NC(=O)c1cc2c(=O)n3ccccc3nc2s1	none
CCn1c(=O)c([N+](=O)[O-])c(NCCCn2ccnc2)c2ccccc21	AHR activator 101 | AHR act cf 93 | PXR act counter 52
Cn1ccsc1=NC(=O)c1ccccc1F	none
CC1=NN(C(N)=S)C(=O)C1N=Nc1c(C)cc(C)cc1C (stereo not given)	none
Cc1ccc(N(CCCCN2C(=O)c3ccccc3C2=O)C(=O)c2cccc([N+](=O)[O-])c2)cc1	none
CCn1c(=N)n(CC(=O)c2ccco2)c2ccccc21	none
Cc1noc(N)c1C(=O)Nc1ccc(F)c(Cl)c1	none
CCCNC(=O)c1ccc2c(=O)n(Cc3ccco3)c(=S)[nH]c2c1	AHR activator 88 | AHR act cf 70 | PXR act counter 34
CCn1nnnc1NC(=O)c1cc(OC)c(OC)c(OC)c1	AHR activator 128.0 | AHR act cf 100.9 | PXR act counter 10.7
Cc1ccc(N2C(=O)c3ccc(N)cc3C2=O)cc1C	none
O=c1c2ccccc2nc2sc3ccccc3n12	AHR activator 113.2 (no result: PolyA inhibitor) | AHR act cf 155.0 | PXR act counter 14.2
CCN(CC)S(=O)(=O)c1cccc(C(=O)OCC(=O)Nc2ccc3c(c2)c2ccccc2n3CC)c1	AHR activator 83 | AHR act cf 80 | PXR act counter 33
O=C1c2ccccc2C(=O)N1CCC1=CCCCC1	AHR activator 103 | AHR act cf 121 | PXR act counter 17
O=C(CCN1CCc2ccccc2C1)Nc1ccc2c(c1)OCO2	AHR activator 83.9 | AHR act cf inactive | PXR act counter 50.7
O=c1c(-c2ccccc2)n[nH]c2ccccc12	AHR activator 117 | AHR act cf 81 | PXR act counter 26
CCC(Oc1cc(Cl)ccc1Cl)C(=O)N1CCCN(C)CC1 (stereo not given)	none (no result: proCasp7 act, proCasp3 act, AHR activator)
O=C(/C=C/c1c[nH]c2ccccc12)c1ccccc1	AHR activator 93 | AHR act cf 105 | PXR act counter 28
Cc1ccc(NC(=O)CSc2nnnn2-c2ccc3c(c2)OCO3)cc1C	AHR activator 159 | AHR act cf 167 | PXR act counter 226
COC(=O)c1[nH]c2ccc(C)cc2c1NC(=O)CN1CCc2cc(OC)c(OC)cc2C1	none
COc1ccc2c(c1)c(/C=N/Nc1nc3ccccc3[nH]1)c(C)n2C	AHR activator 97.8 | AHR act cf 62.8 | PXR act counter 40.4
COc1ccc(OCC(=O)Nc2nc3ccc(NC(C)=O)cc3s2)cc1	none
CC(C)OC(=O)CSc1nc2c(cc1C#N)CCCCC2	none
CCCCNC(=O)c1sc2ncnc(N3CCc4ccccc4C3)c2c1C	AHR activator 99 | AHR act cf 102 | PXR act counter 24
CCN1C(=O)c2ccc(C(=O)NCc3ccco3)cc2C1=O	PolyA inhibitor inconclusive
O=C(NCc1ccccn1)c1ccc2ccccc2n1	AHR activator 91 | AHR act cf 86 | PXR act counter 16
CN1C(=O)/C(=C/c2ccc(OCc3ccc(F)cc3)cc2)N(C)C1=S	none
CCCCn1nnnc1SCC(=O)Nc1ccc2c(c1)OCO2	AHR activator 90 | AHR act cf 82 | PXR act counter 30
CCC(=O)O/N=C(\N)c1ccc(Oc2cc(C)c(Cl)c(C)c2)c([N+](=O)[O-])c1	none
COC(=O)c1[nH]c2ccc(Br)cc2c1NC(=O)CN1CCN(C2CCCCC2)CC1	none
CCOc1ccc(N=C2SC(C(=O)Nc3ccccc3C#N)C(N)=C2C(=O)Nc2ccc(Cl)cc2)cc1 (stereo not given)	AHR activator 86 | AHR act cf 71 | PXR act counter inactive
COCCn1c(-c2ccc(Br)cc2)csc1=Nc1cccnc1	none (no result: PolyA inhibitor)
COc1cccc(NC(=O)Nc2ccc3c(c2)OCO3)c1	AHR activator 109.5 | AHR act cf 64.6 | PXR act counter 38.5
Cn1cc(/C=C2/SC(=O)N(c3ccccc3)C2=O)c2ccccc21	AHR activator 101 | AHR act cf 87 | PXR act counter 17
Cc1ccc2nc(SCC(=O)Nc3ccc(C(N)=O)cc3)[nH]c2c1	none
CCC(=O)Nc1cc(-c2nc3ncccc3o2)ccc1Cl	AHR activator 110 | AHR act cf 97 | PXR act counter 16
O=C(CCn1c(=S)[nH]c2cc3c(cc2c1=O)OCO3)NCc1ccccc1Cl	none
Fc1cccc2sc(Nc3nnc(-c4ccccc4)o3)nc12	AHR activator 154.8 | AHR act cf 119.6 | PXR act counter 22.5
BrC(=C\c1ccccc1)/C=N/Nc1nc2ccccc2[nH]1	AHR activator 148.7 | AHR act cf 49.1 | PXR act counter 59.1
CC(C)CN(C(=O)COC(=O)c1ccccn1)c1c(N)n(Cc2ccccc2)c(=O)[nH]c1=O	none
O=C(N/N=C/c1cccc(O)c1)c1ccc(COc2ccc3c(c2)CCC3)o1	AHR activator 118 | AHR act cf 64 | PXR act counter 19
Cn1c2ccccc2c(=O)c2cc(C#Cc3ccccn3)ccc21	AHR activator 96 | AHR act cf 115 | PXR act counter 28
COc1ccccc1/C=C/C(=O)c1ccccc1	none (no result: proCasp7 act, proCasp3 act, AHR activator)
CCCCN(C(=O)CNC(=O)c1ccco1)C(C(=O)NC1CCCCC1)c1cccnc1 (stereo not given)	none
CCOc1cccc(-c2c(C(=O)N/N=C/c3ccsc3)nnn2-c2nonc2N)c1	none
CCc1nc2ccc(Cc3ccc4nc(CC)[nH]c4c3)cc2[nH]1	none
COc1cc2c(cc1NC(=O)/C=C/c1cc(OC)c(OC)c(OC)c1)oc1ccccc12	AHR activator 88 | AHR act cf 53 | PXR act counter 10
Cc1ccc(CS(=O)Cc2ccc(C(=O)NC3CCCCC3)o2)cc1 (stereo not given)	none
O=C(NC(=S)NCc1ccccc1)c1ccc2c(c1)OCO2	AHR activator 83.6 | AHR act cf 60.6 | PXR act counter 18.8
CN(C)c1ccc(C(C#N)c2ccccc2)nn1 (stereo not given)	none
O=C(Nc1cccnc1)c1cccc([N+](=O)[O-])c1	none
Cn1ncc(Cl)c1C(=O)Nc1sc2c(c1C(N)=O)CCC2	AHR activator 121 | AHR act cf 96 | PXR act counter 137
O=c1[nH]c(-[n+]2ccc3ccccc3c2)c(/C=N/N=C(\[O-])c2ccccc2)s1	AHR activator 84 | AHR act cf 50 | PXR act counter 20
